Out of some 97,000 compounds screened, about 770 (0.79%) were called active. The entries come from a sample that favours actives as a whole. A number with no mark means an inactive call.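 The calls were made as follows: active = inhibition above the screen-wide mean plus 3 SD (cut at about 35% in these data); inactive = the rest.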
molecular target: Protein Rev (Human immunodeficiency virus type 1 group M subtype B (isolate WMJ22)) (UniProt P05866); assay: HIV-1 Rev-RRE binding inhibitors, primary screen, biochemical, FRET, protein-RNA interaction (AID 704); details: Rev peptide-RRE RNA binding, at 8 µM, stronger effect = higher value;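 also: 0% = median DMSO wells and 100% = median Neomycin B control wells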
Sequence (P05866 whole entry, looked up): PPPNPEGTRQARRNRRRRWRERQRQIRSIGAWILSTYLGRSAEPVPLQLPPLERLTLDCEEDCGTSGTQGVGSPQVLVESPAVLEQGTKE
Method in brief: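 Test system: Cy5-tagged RRE RNA duplex with fluorescein-tagged Rev peptide; Probe or stimulus: labelled Rev peptide; Schedule: 5 min preincubation and 15 min binding, 25 °C; Signal: FRET fluorescence readout; Evaluation: % inhibition from 671/540 nm acceptor-to-donor ratio, scaled between controls; Control set: DMSO and neomycin B.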

Q: How did the inhibition turn out when Cc1ccc(S(=O)(=O)/N=C(/Nc2ccccn2)c2ccc(Cl)cc2)cc1 was run?
A: 3.03%

Q: Which inhibition does the source give for Cc1c(-c2ccccc2)cn2c1-c1ccc(C)n1CC2 here?
A: 47.1% (active)

Q: COc1ccc([N+](=O)[O-])cc1NC(=O)CCc1ccccc1 was tested. Which inhibition did it give?
A: 1.01%

Q: CCOC(=O)c1c(C)oc2cc(Br)c(OCC(N)=O)cc12 was tested. Which inhibition did it give?
A: -5.76%

Q: CC(C)c1cc(C(N)=O)c(NC(=O)c2cccc(COc3ccc(Br)cc3)c2)s1 was tested. Which inhibition did it give?
A: 15.9%

Q: Which inhibition does the source give for Cc1nn(CCOc2ccccc2)c(=O)n1-c1ccccc1F here?
A: 5.48%

Q: With COC(=O)c1sccc1-n1cccc1C(=O)C(=O)N1CCCCC1 as the compound, how does the inhibition read?
A: 4.4%

Q: Which inhibition does the source give for CCCCn1c(=S)[nH]c2cc(S(=O)(=O)N3CCCCC3)ccc21 here?
A: 1.26%

Q: COc1cc(/C=C(\C#N)c2nc3c(s2)CC(C)CC3)ccc1O (stereo not given) was tested. Which inhibition did it give?
A: 66% (active)

Q: Which inhibition does the source give for COc1cc(C(=O)NC(=S)NCc2ccco2)cc(OC)c1OC here?
A: -0.1%

Q: For COc1ccc(-c2cc(C3CCN(c4ncccc4[N+](=O)[O-])CC3)[nH]n2)cc1, which inhibition is on record?
A: 15.1%

Q: For O=C1CSC(c2ccccc2)N1c1nc(-c2ccc(Cl)cc2Cl)cs1 (stereo not given), which inhibition is on record?
A: 11.2%

Q: Which inhibition does the source give for Cc1ccc(-n2c(C)cc(/C=C(\C#N)C(=O)NCC3CCCO3)c2C)cc1 (stereo not given) here?
A: -6.05%

Q: For CN(C)c1ccc(/C=C2\NC(=S)N(Cc3ccccc3)C2=O)cc1, which inhibition is on record?
A: 136% [fluorescence artefact?] (active)

Q: For CCC(=O)N(Cc1ccccc1)c1ccccn1, which inhibition is on record?
A: 7.11%

Q: For CN1/C(=c2/s/c(=C3/C(=O)N(c4ccccc4)NC3=Nc3ccccc3)n(C)c2=O)C(C)(C)c2ccccc21, which inhibition is on record?
A: 96.1% [fluorescence artefact?] (active)

Q: With Clc1ccc2c(c1)C1=C(C(c3ccncc3)O2)C(c2ccc(Br)cc2)n2ncnc2N1 (stereo not given) as the compound, how does the inhibition read?
A: -1.15%

Q: How did the inhibition turn out when CCN1C(=O)C(CC(=O)Nc2cc(C)ccc2C)SC1=Nc1ccc(S(N)(=O)=O)cc1 (stereo not given) was run?
A: 9.41%

Q: How did the inhibition turn out when Cc1ccc(-n2c(CNc3ccc(F)cc3)nnc2SCC(=O)N2CCOCC2)cc1 was run?
A: 5.16%

Q: With CCOC(=O)c1cnn(Cc2ccccc2Cl)c1N as the compound, how does the inhibition read?
A: 3.78%

Q: With CN(C)CCCn1c(N)c(C#N)c2nc(C#N)c(C#N)nc21 as the compound, how does the inhibition read?
A: 44.4% (active)

Q: How did the inhibition turn out when CCOC(=O)c1[nH]c2ccc(C)cc2c1N=C(C)N(C)C was run?
A: 7.68%

Q: How did the inhibition turn out when C=CCC(NCc1ccco1)c1ccc(OC)cc1 (stereo not given) was run?
A: 2.12%

Q: How did the inhibition turn out when Cc1nnc(NC(=O)Cn2c(=O)sc3ccccc32)s1 was run?
A: 2.18%

Q: With COC(=O)C1=C(C)Nc2ncnn2C1c1ccco1 (stereo not given) as the compound, how does the inhibition read?
A: 3.56%

Q: How did the inhibition turn out when CCCC(=O)n1nc(-c2ccccc2)nc1N was run?
A: 0.74%

Q: With Cc1cc(=O)oc(C)c1C(=O)NCc1ccc(F)cc1 as the compound, how does the inhibition read?
A: 8.7%

Q: Which inhibition does the source give for COC(=O)C(C)n1cnc2c(nnn2-c2cccc(Cl)c2)c1=O (stereo not given) here?
A: 3.58%

Q: Which inhibition does the source give for O=C(O)C1CCN(C(=O)OCc2ccccc2)CC1 here?
A: 2.49%

Q: Which inhibition does the source give for CC(C)C[C@@H](N)c1nnc(SCC(=O)c2ccc(Cl)cc2)o1 here?
A: 6.78%

Q: With CCOC(=O)N1CCN(c2c(NCCCN3CCCC(C)C3)c(=O)c2=O)CC1 (stereo not given) as the compound, how does the inhibition read?
A: 1.25%

Q: Which inhibition does the source give for CCC(c1nnnn1C(C)(C)C)N(Cc1cc2cccc(C)c2n2nnnc12)C1CCCC1 (stereo not given) here?
A: 7.78%

Q: Which inhibition does the source give for Cc1ccccc1NC(=O)c1ccccc1 here?
A: 3.87%

Q: How did the inhibition turn out when Cc1noc(C)c1C(=O)OCC(=O)/C=C1\N(C)c2ccccc2C1(C)C was run?
A: 2.24%

Q: For COc1ccc(CCNC(=S)NC(=O)/C=C/c2ccc(C)cc2)cc1OC, which inhibition is on record?
A: -2.76%

Q: COc1cccc(OC)c1C(=O)Nc1ccc(N2CCCCC2)cc1 was tested. Which inhibition did it give?
A: 4.3%

Q: With Cc1cc(=O)oc(C)c1C(=O)Nc1cnc2ccccc2c1 as the compound, how does the inhibition read?
A: 53% (active)

Q: Which inhibition does the source give for Cc1ccc(C)c(NC(=O)C2Cc3ccccc3CN2C(=O)OCc2ccccc2)c1 (stereo not given) here?
A: 15.4%

Q: How did the inhibition turn out when CCOCc1nnc(NC(=O)CSc2ccc(C)cc2)s1 was run?
A: 6.99%

Q: For CCOc1cccc(-n2nnnc2-c2ccc(OC)cc2)c1, which inhibition is on record?
A: 1.17%

Q: COC(=O)C1=C(C)NC(=O)NC1/C=C/c1ccccc1 (stereo not given) was tested. Which inhibition did it give?
A: 7.27%

Q: For CCCCCCc1cc2cc(-c3nnc(-c4ccccc4)o3)c(=O)oc2cc1O, which inhibition is on record?
A: 136% [fluorescence artefact?] (active)

Q: Which inhibition does the source give for O=C(Cc1c[nH]c2ccccc12)OCCOC(=O)Cc1c[nH]c2ccccc12 here?
A: 3.26%

Q: With COc1cccc2c1OCC(C(=O)NCc1ccc(Cl)cc1Cl)=C2 as the compound, how does the inhibition read?
A: 10.5%

Q: How did the inhibition turn out when Cc1cccc(N(CC(=O)Nc2ccc(-c3nc4ccc(C)cc4s3)cc2)S(C)(=O)=O)c1 was run?
A: 1.45%

Q: How did the inhibition turn out when CCCCNC(=O)OC(C)CNC(=O)OC (stereo not given) was run?
A: -1.24%

Q: With Cc1[nH]n(-c2ccccc2)c(=O)c1CCOC(=O)c1ccc(C(F)(F)F)cc1 as the compound, how does the inhibition read?
A: 3.64%

Q: Which inhibition does the source give for Cn1nc(C(F)(F)F)c(C(=O)Nc2cccc(C(F)(F)F)c2)c1SCc1ccc(Cl)cc1 here?
A: 9.7%

Q: With CCN(CC)C(=O)CSc1nnc(C2CCCCC2)o1 as the compound, how does the inhibition read?
A: -0.19%

Q: How did the inhibition turn out when Cc1nn(C)c(Oc2ccccc2)c1[N+](=O)[O-] was run?
A: 4.97%

Q: With COc1cc(C(=O)OC(C)C(=O)NCC2CCCCC2)cc(NC(=O)c2ccco2)c1OC (stereo not given) as the compound, how does the inhibition read?
A: -0.95%

Q: CC(C)CCNC(=O)Cn1c(=O)oc2cc(S(=O)(=O)N3CC(C)CC(C)C3)ccc21 (stereo not given) was tested. Which inhibition did it give?
A: 4.77%

Q: For NC1=NC(=O)C2(COC(c3ccccc3Cl)OC2)S1 (stereo not given), which inhibition is on record?
A: 1.07%

Q: How did the inhibition turn out when CCOCCOCCC(C(=O)O)P(=O)(c1ccccc1)c1ccccc1 (stereo not given) was run?
A: 0.47%

Q: Cc1c(C(=O)OC(C)C)sc(NC(=O)c2cccnc2)c1C#N was tested. Which inhibition did it give?
A: 27.8%

Q: Which inhibition does the source give for CN(C)CCNC(=O)Nc1cccc(Cl)c1Cl here?
A: 2.97%

Q: For CN1/C(=C\C(=O)c2oc3ccccc3c2N)C(C)(C)c2ccccc21, which inhibition is on record?
A: 6.51%

Q: Which inhibition does the source give for CC(=O)c1ccc(S(=O)(=O)N2CCN(c3nc4c(C)c(C)ccc4cc3C#N)CC2)cc1 here?
A: 9.9%

Q: Which inhibition does the source give for CCOC(=O)CSc1nc2c(sc(=S)n2CCc2ccccc2)c(=O)n1Cc1ccco1 here?
A: 7.11%

Q: With CC(C)OCCCNc1nc2c(c(=O)n(Cc3ccccc3F)c(=O)n2C)n1C as the compound, how does the inhibition read?
A: 8.58%

Q: Which inhibition does the source give for Cc1ccc(-n2c(C)cc(/C=N/Nc3ccc([N+](=O)[O-])cn3)c2C)c(C)c1 here?
A: 31.5%

Q: Fc1ccccc1/C=C1\CCCC2=C1Nc1ncnn1C2c1ccccc1F (stereo not given) was tested. Which inhibition did it give?
A: 9.16%

Q: With CCN(CC)c1ccc(/C=N/Nc2nc(C)cc(=O)[nH]2)cc1 as the compound, how does the inhibition read?
A: 15.3%

Q: With CC(=O)Nc1ccc(OCC(O)CN2CCN(c3ccccc3Cl)CC2)cc1 (stereo not given) as the compound, how does the inhibition read?
A: -0.14%

Q: CCOC(=O)C1=C(C)Nc2sc(C(=O)c3ccc(Br)cc3)c(N)c2C1c1ccc(C(=O)OC)cc1 (stereo not given) was tested. Which inhibition did it give?
A: 7.08%

Q: Which inhibition does the source give for CCCCCCNC(=O)CSc1nccn1Cc1ccccc1 here?
A: 1.79%

Q: With CCOc1ccc2c(c1)C(c1ccc(C)cc1)=NNC(c1ccc(C)cc1)=N2 as the compound, how does the inhibition read?
A: -0.68%

Q: How did the inhibition turn out when CC1CCc2c(c3ccccc3[nH]c2=O)O1 (stereo not given) was run?
A: 4.83%

Q: Which inhibition does the source give for CCOC(=O)c1cc2n(c1C)-c1ccccc1C2=O here?
A: 7.43%

Q: For CCN1CC=C2C(C#N)=C(N)C(C#N)(C#N)[C@H](c3ccoc3)[C@H]2C1, which inhibition is on record?
A: 61.7% (active)

Q: O=c1c2ccccc2nc2n1C(CSCc1cccc(C(F)(F)F)c1)CS2 (stereo not given) was tested. Which inhibition did it give?
A: 5.83%

Q: How did the inhibition turn out when O=c1c2ccccc2c(-c2ccc(Br)cc2)nn1Cc1ccccc1 was run?
A: 10.1%

Q: CN(c1ccccc1)c1ccc(/C=c2\s/c(=C(/C#N)C(=O)C(C)(C)C)n(Cc3ccco3)c2=O)cc1 was tested. Which inhibition did it give?
A: 117% [fluorescence artefact?] (active)

Q: With CCCCN(CC)CCCNC(=O)CS(=O)(=O)Cc1nc(-c2cccc(OC)c2)oc1C as the compound, how does the inhibition read?
A: -1.81%

Q: How did the inhibition turn out when COc1ccc(N(CC(=O)NC2CCCCC2)S(=O)(=O)c2c(C)[nH]c(=O)[nH]c2=O)cc1 was run?
A: -2.97%

Q: N#CCSc1nc2c(c(=O)n1Cc1ccccc1)C1(CCCC1)Cc1ccccc1-2 was tested. Which inhibition did it give?
A: 23.3%

Q: How did the inhibition turn out when Cc1cccc(N(C(=O)c2ccc(CN3CCOCC3)o2)C(C(=O)NC2CCCCC2)c2ccc(F)cc2)c1 (stereo not given) was run?
A: 0.55%

Q: For C=CCc1ccc(OCCOc2cccc(/C=N/n3cnnc3)c2)c(OC)c1, which inhibition is on record?
A: -0.22%

Q: c1ccc(-c2csc(N3CCc4ccccc4C3)n2)cc1 was tested. Which inhibition did it give?
A: 3.58%

Q: For CC(=O)Nc1cccc(/C(C)=N/NC(=O)c2ccccc2Cl)c1, which inhibition is on record?
A: -0.39%

Q: For CCCNC(=O)CN(Cc1ccccc1F)S(=O)(=O)c1ccc(C)cc1, which inhibition is on record?
A: 8.11%

Q: How did the inhibition turn out when O=c1oc2cc(O)ccc2cc1-c1ccc(F)cc1 was run?
A: 10.2%

Q: For COc1cccc(C(=O)Nc2ccc(N3CCCC3)cc2)c1, which inhibition is on record?
A: 9.26%

Q: With C=CCNc1cnn(-c2ccc(C)cc2)c(=O)c1Cl as the compound, how does the inhibition read?
A: -1.57%

Q: How did the inhibition turn out when O=C(NCCOc1ccccc1)c1ccccc1 was run?
A: 7.52%

Q: How did the inhibition turn out when CCc1nnc(NC(=O)c2cccs2)s1 was run?
A: 7.76%

Q: For Cc1[nH]c2ccccc2c1C(=O)COC(=O)C(C)C, which inhibition is on record?
A: 2.32%

Q: Which inhibition does the source give for CCCn1c(O)c(CN2CCCC(C)C2)c(C)c(C#N)c1=O (stereo not given) here?
A: 42.6% (active)

Q: COc1cccc(/C=N/NC(=O)c2cccc([N+](=O)[O-])c2)c1OS(=O)(=O)c1ccc(C)cc1 was tested. Which inhibition did it give?
A: 11.5%

Q: Which inhibition does the source give for COC(=O)c1c(-c2cccs2)csc1NC(=O)CSc1ncnc2sc(C)c(C)c12 here?
A: 6.95%

Q: Cc1nc(-c2ccccc2)sc1-c1nc(-c2ccccc2)ncc1S(=O)(=O)c1ccccc1 was tested. Which inhibition did it give?
A: 2.59%

Q: Oc1ccc2ccc3cccc[n+]3c2c1 was tested. Which inhibition did it give?
A: 120% [fluorescence artefact?] (active)

Q: Which inhibition does the source give for Cc1cc(C)n(C(=O)CCNC(=O)c2ccccc2Cl)n1 here?
A: 4.01%

Q: O=C(Nc1ccccc1-c1nnn(CC(=O)N2CCCc3ccccc32)n1)c1cccc(Cl)c1 was tested. Which inhibition did it give?
A: 13.6%

Q: How did the inhibition turn out when O=C(Nc1nccs1)C1CCN(S(=O)(=O)c2ccc(Cl)c(C(F)(F)F)c2)CC1 was run?
A: 11.3%

From PubChem BioAssay AID704 (The Scripps Research Institute Molecular Screening Center, 2007)
